# Measurements pooled from the literature.
# Lines come from different studies, so protocols differ.
# Observed: cell growth or viability
Structure (SMILES),cell line,test,conditions,endpoint,result
Cc1ccc2c(-c3cc4c(CN5CCN(Cc6ccccn6)CC5)cnc(C)c4o3)cc(=O)oc2c1,NCI-H1975,MTT,72 h,IC50,32.1 µM
O=C1CC[C@@H](COc2ccc(C(=O)C(Cl)Cl)cc2[N+](=O)[O-])N1,NCI-H1975,MTT,2.5 µM,inhibition,96.7%
C=CC(=O)N1CCC([C@@H]2CCNc3c(C(N)=O)c(-c4ccc(Oc5ccccc5)cc4)nn32)CC1,TMD8,,6 days,IC50,0.0007 µM
Cc1ncc(CN2CCc3ccccc3C2)c2cc(C(=O)c3ccc4c(c3)OCCO4)oc12,NCI-H1975,MTT,72 h,IC50,29.5 µM
CC(C)Oc1ccc(S(=O)(=O)c2ccc(Oc3cc(OCC(N)=O)c(C(=O)C(Cl)Cl)cc3[N+](=O)[O-])cc2)cc1,NCI-H1975,MTT,72 h,IC50,0.3 µM
C=C(F)C(=O)N1CCN(c2nc(OC[C@@H]3CCCN3C)nc3c2CCN(c2cccc4cccc(Cl)c24)C3)C[C@@H]1CC#N,SW1463,ATP luminescence,3D culture,IC50,0.00422 µM
O=C(NO)c1ccc(CNc2nc3cccc(-c4ccc5c(c4)OCO5)n3n2)cc1,SF-539,SRB,,GI50,600 nM
O=C(c1ccc(Oc2ccc(OCc3ccccc3)cc2)c([N+](=O)[O-])c1)C(Cl)Cl,NCI-H1975,MTT,2.5 µM,inhibition,95.2%
N[C@H]1CC[C@H](N[C@@H]2C[C@H]2c2ccccc2)CC1,HEK293,resazurin,,IC50,120 µM
CC1(C)CCC(CN2CCN(c3ccc(C(=O)NS(=O)(=O)c4ccc(NCC5CCOCC5)c([N+](=O)[O-])c4)c(Oc4cnc5[nH]ccc5c4)c3)CC2)=C(c2ccc(Cl)cc2)C1,Rec1,ATP luminescence,48 h,IC50,0.489 µM
Cc1ncc(CN2CCN(Cc3ccccn3)CC2)c2cc(C(=O)c3ccc4c(c3)OCCO4)oc12,NCI-H1975,MTT,72 h,IC50,38.8 µM
O=C1c2ccccc2C(=O)c2c(Oc3ccc(C(=O)C(Cl)Cl)cc3[N+](=O)[O-])cccc21,NCI-H1975,MTT,2.5 µM,inhibition,97.1%
C=CC(=O)NC1CCN(c2ncc3ncnc(Nc4ccc(Oc5ccc6c(c5)ncn6C)c(C)c4)c3n2)CC1,SUM-159-PT,,,EC50,334 nM
C=CC(=O)Nc1cc(Nc2nccc(-c3cn(C)c4ccccc34)n2)c(OC)cc1N(C)CCN(C)C,NCI-H1975,MTT,"0.5 µM, 72 h",inhibition,69.6%
O=C(c1ccccc1)c1ccc(Oc2ccc(C(=O)C(Cl)Cl)cc2[N+](=O)[O-])cc1,NCI-H1975,MTT,2.5 µM,inhibition,97.8%
C#Cc1cccc(Nc2ncnc3cc(OCCOC)c(OCCOC)cc23)c1,NCI-H1975,MTT,72 h,IC50,55 µM
COc1cc2c3c(n(CCCNCCO)c(=O)c2cc1OC)-c1nc2c(cc1C3=O)OCO2,SF-539,SRB,48 h,GI50,1000 nM
